Where “and” joins values, the source holds several entries; their conditions need not be identical. Equal values may be shown once.
Assays:
[1] = Average half life period was determined; format: ADME
[2] = Half life period was determined; format: ADME; settings: rat
[3] = First order rate constant for Alkylation reaction by the compound (17 mM) at temperature 27 degrees C with 1 M lutidine at pH 7.4 in the presence of 10 mol equiv of 2-mercaptoethanol; format: functional
Summary of the method: (§1)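 Decomposition followed over time by 31P NMR in 1 M lutidine buffer made with D2O, "pH" 7.4 (meter reading plus 0.4 unit for the deuterium isotope effect), with 2-mercaptoethanol as trapping agent. Concentrations of species A, B and C were tracked against time, and k1 (first alkylation) and k2 (second alkylation) were derived from them.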

[4] = First order rate constant for Alkylation reaction by the compound (17 mM) at temperature 37 degrees C with 1 M lutidine at pH 7.4 in the presence of 10 mol equiv of sodium thiosulfate; format: functional
Summary of the method: (§2)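 Run by 31P NMR in 1 M lutidine (D2O), "pH" 7.4 (corrected meter reading), 37 °C, with 10 mol equiv sodium thiosulfate as trapping agent. Overlapping A, B and C resonances were resolved by least-squares fitting to three Lorentzians or by Lorentz–Gauss resolution enhancement. This gave concentration–time estimates, from which k1 and k2 were derived.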

[5] = Second order rate constant for Alkylation reaction by the compound (17 mM) at temperature 37 degrees C with 1 M lutidine at pH 7.4 in the presence of 10 mol equiv of sodium thiosulfate; format: functional; summary of the method: as §2
[6] = Second order rate constant for Alkylation reaction by the compound (17 mM) at temperature 47 degrees C with 1 M lutidine at pH 7.4 in the presence of 10 mol equiv of 2-mercaptoethanol; format: functional; summary of the method: as §1
[7] = First order rate constant for Alkylation reaction by the compound (17 mM) at temperature 47 degrees C with 1 M lutidine at pH 7.4 in the presence of 10 mol equiv of 2-mercaptoethanol; format: functional; summary of the method: as §1
[8] = Second order rate constant for Alkylation reaction by the compound (17 mM) at temperature 37 degrees C with 1 M lutidine at pH 7.4 in the presence of 10 mol equiv of 2-mercaptoethanol; format: functional; summary of the method: as §1
[9] = First order rate constant for Alkylation reaction by the compound (11 mM) at temperature 20 degrees C with 1 M lutidine at pH 7.4 in the presence of 63 mol equiv of 2-mercaptoethanol; format: functional; summary of the method: as §1
[10] = Half life period for first alkylation reaction was determined; format: ADME
Summary of the method: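 Half-life derived from the k1 value (first alkylation, i.e. mustard disappearance), measured by 31P NMR in 1 M lutidine, "pH" 7.4, 37 °C, with trapping agent.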

[11] = Second order rate constant for Alkylation reaction by the compound (11 mM) at temperature 20 degrees C with 1 M lutidine at pH 7.4 in the presence of 63 mol equiv of 2-mercaptoethanol; format: functional; summary of the method: as §1
[12] = First order rate constant for Alkylation reaction by the compound (17 mM) at temperature 37 degrees C with 1 M lutidine at pH 7.4 in the presence of 10 mol equiv of 2-mercaptoethanol; format: functional; summary of the method: as §1
[13] = Pka value at 20 degrees C
Summary of the method: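 31P NMR chemical shift recorded in unbuffered water as a function of solution pH at 20 °C. The shift versus pH data were fitted to the Henderson–Hasselbalch equation to give the pKa.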

[14] = Second order rate constant for Alkylation reaction by the compound (17 mM) at temperature 27 degrees C with 1 M lutidine at pH 7.4 in the presence of 10 mol equiv of 2-mercaptoethanol; format: functional; summary of the method: as §1
[15] = First order rate constant for Alkylation reaction by the compound (17 mM) at temperature 20 degrees C with 1 M lutidine at […] in the presence of 10 mol equiv of 2-mercaptoethanol; format: functional

| SMILES | half-life [1] | half-life [2] | K1 [3] | K1 [4] | K2 [5] | K2 [6] | K1 [7] | K2 [8] | K1 [9] | T1/2 [10] | K2 [11] | K1 [12] | Pka [13] | K2 [14] | K1 [15] |
| --- | --- | --- | --- | --- | --- | --- | --- | --- | --- | --- | --- | --- | --- | --- | --- |
| OC1CCOP(NCCCl)N1CCCl (trans isomer) | 1.03 h |  |  |  |  |  |  |  |  |  |  |  |  |  |  |
| O=P1(NCCCl)OCCC(O)N1CCCl (stereo unspecified) [ALDOIFOSFAMIDE] | 0.733 h | 1 h |  |  |  |  |  |  |  |  |  |  |  |  |  |
| O=P(O)(NCCCl)NCCCl [PALIFOSFAMIDE] |  |  | 2.36 10e-3 min-1 | 8.29 10e-3 min-1 | 4.29 10e-3 min-1 | 20 10e-3 min-1 | 34.3 10e-3 min-1 | 4.05 10e-3 min-1 | 1.07 10e-3 min-1 | 1.28 h and 2.85 h | 0.63 10e-3 min-1 | 9.03 10e-3 min-1 | 4.28 | 1.14 10e-3 min-1 | 1.2 10e-3 min-1 |
